From ChEMBL document CHEMBL1212914, “A novel water-soluble gossypol derivative increases chemotherapeutic sensitivity and promotes growth inhibition in colon cancer” (J Med Chem, 2010) come the findings set out here.

Data set [1] relates to A549. As to the kind of experiment: Cytotoxicity against human A549 cells after 72 hrs by MTT assay. The format is functional, cell-based. The note with it: A549, 72 h. The essentials: (§1)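 Compounds dissolved in DMSO; cells seeded at 5 × 10^3 per well and treated after adherence with a range of concentrations for 72 h, with DMSO as negative control. MTT was added for 4 h at 37 °C in the dark, formazan dissolved in DMSO, and absorbance read. IC50 (μM) was calculated as the mean of three independent experiments.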
A general note: Formazan colour is commonly taken as a measure of viable cells.

Data set [2] deals with MDA-MB-435. As to the kind of experiment: Cytotoxicity against human MDA-MB-435 cells after 72 hrs by MTT assay. The format is functional, cell-based. The note with it: Homo sapiens, MDA-MB-435, 72 h. The procedure, abridged:
as §1

The test system of data set [3] is MCF7. As to the kind of experiment: Cytotoxicity against human MCF7 cells after 72 hrs by MTT assay. The format is functional, cell-based. The note with it: Homo sapiens, MCF7, 72 h. The essentials: as §1
The subject of data set [4] is HCT-116. The experiment in a line: Cytotoxicity against human HCT116 cells after 72 hrs by MTT assay. The class given is functional, cell-based. The note with it: Homo sapiens, HCT-116, 72 h. The procedure, abridged:
as §1

Data set [5] has as its system B16-F10. As to the kind of experiment: Cytotoxicity against mouse B16F10 cells after 72 hrs by MTT assay. The format is functional, cell-based. The note with it: Mus musculus, B16-F10, 72 h. The essentials: as §1
The subject of data set [6] is PC-3. As to the kind of experiment: Cytotoxicity against human PC3 cells after 72 hrs by MTT assay. The format is functional, cell-based. The note with it: Homo sapiens, PC-3, 72 h. The procedure, abridged: as §1
Data set [7] deals with 4T1. The experiment in a line: Cytotoxicity against mouse 4T1 cells after 72 hrs by MTT assay. The format is functional, cell-based. The note with it: Mus musculus, 4T1, 72 h. The procedure, abridged: as §1
For data set [8], the system named is CT26. The experiment in a line: Cytotoxicity against mouse CT26 cells after 72 hrs by MTT assay. The format is functional, cell-based. The note with it: Mus musculus, CT26, 72 h. The essentials: as §1
The test system of data set [9] is MCF-7 (Homo sapiens). As to the kind of experiment: Cytotoxicity against human MCF-7 cells after 72 hrs by MTT assay. The note with it: MCF-7, 72 h.
The subject of data set [10] is SW-620. As to the kind of experiment: Cytotoxicity against human SW620 cells after 72 hrs by MTT assay. The note with it: Homo sapiens, SW-620, 72 h. The class given is functional, cell-based. The procedure, abridged:
as §1

In data set [11] the test system is CT26. As to the kind of experiment: Induction of apoptosis in mouse CT26 cells assessed as reduction of Bcl-xL protein level at 5 to 10 uM after 24 hrs by immunoblotting. The class given is functional, cell-based. The procedure, abridged: (§2)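 CT26 cells were exposed to 5 or 10 μM for the indicated times, with DMSO as control. Lysates were run on 10% SDS-PAGE and transferred to nitrocellulose. Blots were probed overnight at 4 °C for Bcl-2 and Bcl-xL, with β-actin as loading control, and detected by HRP chemiluminescence. Experiments were repeated three times.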
On the technique in general: Immunoblotting shows a protein as a band on a membrane.

In data set [12] the test system is CT26. The experiment in a line: Induction of apoptosis in mouse CT26 cells assessed as reduction of Bcl-2 mRNA level at 10 uM after 24 hrs by RT-PCR analysis. The class given is functional, cell-based.
In data set [13] the test system is CT26. The experiment in a line: Induction of apoptosis in mouse CT26 cells assessed as reduction of Bcl-xL mRNA level at 10 uM after 24 hrs by RT-PCR analysis. The class given is functional, cell-based.
In data set [14] the test system is CT26. The experiment in a line: Induction of apoptosis in mouse CT26 cells assessed as inhibition of Bcl-2-Bax interaction at 20 uM after 24 hrs by immunoprecipitation analysis. The format is functional, cell-based. The essentials:
(§3)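 CT26 cells were treated for 24 h, with DMSO as control, then lysed in Triton X-100 buffer for 30 min at 4 °C. Lysates were immunoprecipitated overnight at 4 °C with anti-Bcl-2 or anti-Bcl-xL antibody plus protein A-agarose. Eluates were western-blotted for Bax (Bcl-2 pulldown) or Bim (Bcl-xL pulldown).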

The subject of data set [15] is CT26. As to the kind of experiment: Induction of apoptosis in mouse CT26 cells assessed as inhibition of Bcl-xL-Bim interaction at 20 uM after 24 hrs by immunoprecipitation analysis. The format is functional, cell-based. The essentials: as §3
Data set [16] deals with CT26. As to the kind of experiment: Antitumor activity against mouse CT26 cells xenografted in BALB/c mouse assessed as decrease of tumor volume at 10 umol/kg, po for 12 consecutive days. The format is functional, organism-based. The procedure, abridged: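 Male BALB/c mice (6-8 weeks) received 5 × 10^5 CT26 cells subcutaneously in the right flank. At 60 mm3, tumor-bearing mice were randomized (n = 4 per group) and dosed by gavage at 10 μmol/kg daily for 12 days in 10% ethanol, with vehicle as control. Tumors were measured every 2 days by caliper; volume = length × width × width × π/6.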

Data set [17] deals with Mus musculus. As to the kind of experiment: Toxicity in BALB/c mouse assessed as weight loss at 120 umol/kg, po administered daily once for 12 days. The format is organism-based. The note with it: in vivo, 288 h. The essentials: (§4)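 Male BALB/c mice aged 6-8 weeks, n = 6 per group, received 120 μmol/kg by gavage once daily for 12 days in 10% ethanol, with 10% ethanol alone as the control. Survival was followed over time, and mice were weighed at day 12 and then sacrificed. Small intestine was paraffin-embedded, cut into 5 μm sections, H&E-stained and examined by light microscopy. Student's t test was used.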

The test system of data set [18] is Mus musculus. The experiment in a line: Toxicity in BALB/c mouse assessed as induction of small intestine damage at 120 umol/kg, po administered daily once for 12 days. The class given is organism-based. The note with it: in vivo, 288 h. The essentials: as §4
Data set [19] can be described thus: Solubility of the compound in 100 gram of water. The format is physicochemical. The note with it: buffer. The procedure, abridged:
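Water solubility was measured at 37 °C as the mass of compound dissolving in 100 g of H2O.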

The nature of data set [20]: Chemical stability of the compound in phosphate buffered saline at pH 7.2 to 7.4 after 30 mins. The format is physicochemical. The note with it: buffer, pH 7.2, 0.5 h. The essentials: (§5)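 The compound was incubated for 30 min in PBS (pH 7.2-7.4) or in human or mouse serum, and the amount remaining was analyzed by HPLC.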
Data set [21] deals with Serum. As to the kind of experiment: Metabolic stability of the compound in human serum after 30 mins. The class given is ADME, cell-free. The note with it: 0.5 h. The essentials:
as §5

Data set [22] deals with Serum. The experiment in a line: Metabolic stability of the compound in mouse serum after 30 mins. The note with it: 0.5 h. The class given is ADME, cell-free. The essentials: as §5
Data set [23] has as its system CT26. As to the kind of experiment: Cytotoxicity against mouse CT26 cells assessed as cell viability at 20 uM after 24 hrs by […]. The class given is functional. The note with it: CT26, 24 h, read-out: Activity. The procedure, abridged:
(§6)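 CT26 cells were seeded at 2 × 10^3 per well and, after adherence, exposed to 2, 5, 10 or 20 μM for up to 120 h. Viability was read with a Cell Titer 96 Aqueous One Solution proliferation kit rather than MTT.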

The subject of data set [24] is CT26. As to the kind of experiment: Cytotoxicity against mouse CT26 cells assessed as cell viability at 20 uM after 48 hrs […]. The note with it: CT26, 48 h, read-out: Activity. The class given is functional. The essentials: as §6
Data set [25] relates to CT26. The experiment in a line: Cytotoxicity against mouse CT26 cells assessed as complete cell death at 20 uM after 72 hrs by […]. The class given is functional, cell-based. The procedure, abridged: as §6
The test system of data set [26] is CT26. As to the kind of experiment: Cytotoxicity against mouse CT26 cells at 5 to 10 uM after 24 hrs by […]. The class given is functional, cell-based. The essentials: as §6
The test system of data set [27] is CT26. As to the kind of experiment: Cytotoxicity against mouse CT26 cells assessed as cell viability at 2 uM after 120 hrs by […]. The class given is functional. The note with it: CT26, 120 h, read-out: Activity. The essentials: as §6
Data set [28] relates to CT26. As to the kind of experiment: Cytotoxicity against mouse CT26 cells at 2 to 20 uM by […]. The note with it: TDE = time-dependent effect. The format is functional, cell-based. The essentials: as §6
Data set [29] has as its system CT26. As to the kind of experiment: Induction of apoptosis in mouse CT26 cells at 5 to 10 uM by TUNEL assay. The note with it: TDE = time-dependent effect. The format is functional, cell-based. The essentials: (§7)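 After treatment at various concentrations and times, CT26 cells were PBS-washed and fixed in 4% paraformaldehyde for 1 h at room temperature. They were permeabilized for 2 min on ice, then incubated with TUNEL reaction mixture for 1 h at 37 °C in the dark and counterstained with DAPI. TUNEL-positive cells were counted by fluorescence microscopy in five random fields and averaged; DMSO served as control.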

The test system of data set [30] is CT26. As to the kind of experiment: Induction of apoptosis in mouse CT26 cells after 24 to 72 hrs by TUNEL assay. The class given is functional, cell-based. The essentials:
as §7

Data set [31] has as its system CT26. As to the kind of experiment: Induction of apoptosis in mouse CT26 cells assessed as reduction of Bcl-2 protein level at 5 to 10 uM after 24 hrs by immunoblotting. The class given is functional, cell-based. The essentials:
as §2

The source made the active and inactive calls. The calls are words filed in the database; no cut-off is given here.

One may read the IC50 as the concentration that inhibits the measured activity by half.

As to `CO[C@@H](c1ccc([N+](=O)[O-])cc1)[C@H](CO)/N=C/c1c(O)c(O)c(C(C)C)c2cc(C)c(-c3c(C)cc4c(C(C)C)c(O)c(O)c(/C=N/[C@@H](CO)[C@@H](OC)c5ccc([N+](=O)[O-])cc5)c4c3O)c(O)c12`, the concentration for half-maximal inhibition (IC50) in data set [1] was over 40 µM; in [2], over 40 µM; in [3] it was over 40 µM; in data set [4], 17.7 µM; in [5], over 40 µM; in data set [6], over 40 µM. For the same molecule, the IC50 in [7], in data set [8] and in data set [9] was over 40 µM each time.

`COC(=O)C(/N=C/c1c(O)c(O)c(C(C)C)c2cc(C)c(-c3c(C)cc4c(C(C)C)c(O)c(O)c(/C=N/C(C(=O)OC)c5c[nH]c6ccccc56)c4c3O)c(O)c12)c1c[nH]c2ccccc12` (configuration not stated): the 50% inhibitory concentration (IC50) in data set [1], in data set [2], in data set [3], in data set [4], in data set [5] and in data set [6] was over 40 µM throughout. For the same molecule, the half-maximal inhibitory concentration (IC50) in data set [7], in data set [8] and in data set [9] was over 40 µM throughout.

For `CCC(C)[C@H](/N=C/c1c(O)c(O)c(C(C)C)c2cc(C)c(-c3c(C)cc4c(C(C)C)c(O)c(O)c(/C=N/[C@H](C(=O)O)C(C)CC)c4c3O)c(O)c12)C(=O)O` (some centres not stated), the half-maximal inhibitory concentration (IC50) in [1] was 14.8 µM; in data set [2] it was over 40 µM; in [3], 28.5 µM; in [10] it was 22.6 µM; in data set [4], 34.9 µM; in data set [5], 19.9 µM. Further, the 50% inhibitory concentration (IC50) in data set [6] is over 40 µM; in data set [7], over 40 µM; in [8] it was 18.4 µM.

As to `CC1=C(C2=C(C)C(=O)c3c(c(/C=N/[C@@H]4C(=O)N5[C@@H]4SC(C)(C)[C@@H]5C(=O)[O-])c(O)c(O)c3C(C)C)C2=O)C(=O)c2c(/C=N/[C@@H]3C(=O)N4[C@@H]3SC(C)(C)[C@@H]4C(=O)[O-])c(O)c(O)c(C(C)C)c2C1=O.[Na+].[Na+]`, the result in [11], in data set [14], in data set [15], in [16], in data set [25] and in [26] was Active. Moreover, the outcome in data set [31] was Active. Also, the result in data set [12] and in data set [13] was inactive. Besides, the Activity entry in data set [17] is “Non-toxic”; in [18], “Non-toxic”; in data set [28], “tde”; in data set [29], “tde”; in data set [30], “Dose-dependent effect”. Moreover, the IC50 in data set [1] was 8.77 µM; in data set [2], over 40 µM; in [3] it was 29.1 µM; in data set [10], 6.56 µM; in data set [4], 17.4 µM; in [5], 11.1 µM. Further, the concentration for half-maximal inhibition (IC50) in data set [6] is 29.5 µM; in data set [7], 28.2 µM; in data set [8], 6.59 µM. In data set [19], this molecule returned a solubility of 9.25 g. Besides, the Stability entry in data set [20], in data set [21] and in data set [22] was “Stable” in each case. The values for the viability at 20 µM in data set [23] and in data set [24] were 80% and 60%, respectively. Also, in [27], the viability at 2 µM was over 90%.
